# MEKK2 WT-MEK5 = raises or lowers MEK5 binding to wildtype human MEKK2 PB1 domain; Q9Y2U5; bead flow cytometry, Alexa488-MEK5 binding to MEKK2 WT; actives lie on both sides; binding response (% of control), % at 10 µM; 290,000 tested, 1.1% active; AID 1531; in the data active means binding response below about 67% or above about 130%
# Arr AP2 block = inhibitors of human beta-arrestin and AP2 interaction | FITC-arrestin peptide / GST-AP2 beads, flow cytometry; AP2 beta2 appendage carries R879A mutation | inhibition, % at 10 µM | 340,000 tested, 0.31% active;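 active means inhibition above a set limit, near 3 SD of compounds lacking own fluorescence, cut at about 54% in these data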;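 further: plate controls were DMSO wells for no effect and 5 µM unlabelled arrestin peptide for full effect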
#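 Material – GST-tagged AP2 beta2-adaptin appendage (R879A) on 4 µm glutathione beads · Probe or stimulus – fluorescein-tagged arrestin peptide at 50 nM final · Timing – 12 min plus 1 h, RT · Detection – bead flow cytometry, FITC channel · Read-out basis – inhibition as reduced fluorescein signal on beads, percent · Medium – PBS plus Tween 20 (0.05%) and BSA (0.1%)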
# MEKK3 PB1 HTS = MEKK3-MEK5 PB1 interaction, increase or decrease. Q99759. bead-based flow cytometry, Alexa488-MEK5 binding to MEKK3; actives lie on both sides; 0 = blocked by unlabeled MEK5, 100 = vehicle. binding response (% of control), % at 10 µM. 290,000 tested, 1.4% active. AID 1529;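 active means binding response more than 3 SD above or below the average of its plate-row segment, actives on both sides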;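 further: Alexa488 bead fluorescence after subtracting the streptavidin-only scavenger bead signal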
# Target sequence (Q99759 whole entry, looked up): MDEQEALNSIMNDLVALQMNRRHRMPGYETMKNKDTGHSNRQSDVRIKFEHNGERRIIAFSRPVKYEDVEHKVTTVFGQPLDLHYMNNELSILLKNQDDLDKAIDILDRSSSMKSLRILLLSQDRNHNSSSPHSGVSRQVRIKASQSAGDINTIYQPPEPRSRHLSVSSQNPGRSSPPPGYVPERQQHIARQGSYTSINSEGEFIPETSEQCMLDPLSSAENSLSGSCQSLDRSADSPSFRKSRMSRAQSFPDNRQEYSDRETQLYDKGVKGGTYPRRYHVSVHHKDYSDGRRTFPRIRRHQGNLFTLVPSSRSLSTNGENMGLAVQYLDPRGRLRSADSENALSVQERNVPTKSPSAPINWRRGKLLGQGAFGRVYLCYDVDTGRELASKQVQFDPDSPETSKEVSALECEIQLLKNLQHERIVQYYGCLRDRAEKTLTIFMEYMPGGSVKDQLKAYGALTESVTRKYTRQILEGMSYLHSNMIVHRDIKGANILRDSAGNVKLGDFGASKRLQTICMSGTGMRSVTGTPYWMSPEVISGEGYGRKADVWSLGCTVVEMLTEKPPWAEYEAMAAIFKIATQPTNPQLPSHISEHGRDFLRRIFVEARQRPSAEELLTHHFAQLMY
# MEKK2 mut-MEK5 = signal of MEK5 binding to mutant human MEKK2 PB1 domain; bead flow cytometry, Alexa488-MEK5 binding to MEKK2 mutant; 290,000 tested, 0.35% active; percent response, % at 10 µM; in the data active means percent response above about 24%, passing the limit was not always enough
# MEKK2wt confirm = raises or lowers MEK5 binding to wildtype human MEKK2, retest. shares compounds with MEKK3 PB1 HTS. bead flow cytometry, Alexa488-MEK5 binding to MEKK2 WT; actives lie on both sides. binding response (% of control), % at 10 µM. 5,900 tested, 2.4% active; in the data active means binding response below about 16% or above about 210%; inactive means in between
# MEKK2mut confirm = signal of MEK5 binding to mutant human MEKK2, retest. shares compounds with MEKK3 PB1 HTS. bead flow cytometry, Alexa488-MEK5 binding to MEKK2 mutant. percent response, % at 10 µM. 5,900 tested, 2% active. AID 1893; in the data active means percent response mostly above about 71%, no sharp cut-off; inactive means mostly below about 38%;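 further: higher means compound restores mutant binding toward wildtype level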
# MEKK3-MEK5 inh = confirmation of inhibitors of MEK5 binding to human MEKK3 | binding response (% of control), % at 10 µM | AID 1894 | shares compounds with MEKK3 PB1 HTS | 5,900 tested, 1.8% active | bead flow cytometry, Alexa488-MEK5 binding to MEKK3; stronger effect = lower value;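 active means binding response below 72% of control, or above a set upper limit, though filed actives all read lower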;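 further: 100% = DMSO only wells and 0% = binding blocked by excess unlabeled MEK5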
# The depositor's hits bear a star; · = not tested or not shown; [ ] = another dose, or the depositor's remark. An excerpt weighted towards active compounds, which were near 2.3% of everything screened.
SMILES,MEKK2 WT-MEK5,Arr AP2 block,MEKK3 PB1 HTS,MEKK2 mut-MEK5,MEKK2wt confirm,MEKK2mut confirm,MEKK3-MEK5 inh
CCC1C(=O)N=C(SCC(=O)Nc2ccccc2)NC1=O (stereo not given),104.0,4.3,110.0,3.0,·,·,·
CCOc1cc(C2NN=C(c3ccccc3)S2)ccc1OCc1ccc(F)cc1 (stereo not given),0.0*[inhibitor],-4.1,0.0*[inhibitor],-16.0,97.0,-7.0,95.0
CCN(C(=O)c1cc2c(=O)[nH]c3ccc(C)cc3c2s1)c1cccc(C)c1,113.0,-15.4,127.0,28.0,·,·,·
Cc1n[nH]c(C)c1N1C(=O)c2cccc3c(N4CCCCCC4)ccc(c23)C1=O,67.0*[inhibitor],-8.3,113.0,40.0*,91.0,-7.0,96.0
Cc1ccc(C(=O)N[C@@H](C)CN2C3=NC[C@H](C(C)C)N3C[C@H]2Cc2ccc(O)cc2)cc1Br,128.0,-15.9,105.0,21.0,·,·,·
Cc1cc(C(=O)Nc2cccc(C)c2C)c2ccccc2n1,112.0,25.7,111.0,19.0,·,·,·
COc1ccc(C(=O)C2CCCN(C(=O)c3cc(C)nc(C)n3)C2)cc1OC (stereo not given),112.0,-5.1,129.0*,1.0,100.0,1.0,102.0
Cc1cc(C)c(-n2c(SCc3nc4ccccc4s3)n[nH]c2=O)c(C)c1,107.0,42.8,130.0*,24.0,83.0,-16.0,84.0
CS(=O)(=O)N1N=C(c2ccccc2)CC1c1ccc2nccnc2c1 (stereo not given),103.0,10.2,98.0,-1.0,·,·,·
O=C(Cn1cc(C(F)(F)F)cc(Cl)c1=O)NC1CCS(=O)(=O)C1 (stereo not given),·,-4.8,·,·,·,·,·
Cc1cc(OC(=O)c2cc(F)c(F)cc2Cl)nc(C)n1,96.0,1.8,97.0,-4.0,·,·,·
CCNC(=S)Nn1cnc2ccccc21,92.0,36.8,92.0,-11.0,·,·,·
c1ccc(NCc2ccccn2)cc1,130.0,30.3,138.0*,6.0,94.0,-7.0,96.0
C(=C\c1ccccc1)/C=N/Nc1nncc(-c2ccccc2)n1,109.0,·,131.0*,0.0,100.0,-1.0,100.0
COCc1nnc(NS(=O)(=O)c2ccc(F)cc2)s1,99.0,1.6,101.0,13.0,·,·,·
Cc1ccc(OS(=O)(=O)c2c(C)nn(C)c2Cl)c(C)c1,93.0,8.7,98.0,-5.0,·,·,·
N#Cc1c(-c2ccccc2F)cc(-c2cccnc2)nc1N,100.0,-11.8,100.0,-1.0,·,·,·
COCCSc1nnc(NS(=O)(=O)c2ccc(F)cc2)s1,119.0,4.7,136.0*,0.0,105.0,19.0,106.0
COc1cccc(OC)c1-c1nn2c(-c3ccco3)nnc2s1,97.0,7.2,129.0*,1.0,95.0,0.0,97.0
COC(=O)Cn1ncc(N(C)Cc2ccccc2)c(Cl)c1=O,97.0,25.5,98.0,-6.0,·,·,·
COc1ccc(NCC(=O)N/N=C/C=C\c2ccccc2)cc1,98.0,3.0,98.0,1.0,·,·,·
Cc1ccc(N=C2NC(=O)/C(=C\c3ccsc3)S2)c(C)c1,92.0,-1.3,94.0,-2.0,·,·,·
O=c1[nH]cnc2c1sc(=S)n2-c1ccccc1,95.0,2.0,99.0,0.0,·,·,·
O=S(=O)(NC1c2cccc3cccc(c23)C1Sc1ncccn1)c1ccccc1 (stereo not given),100.0,-3.8,144.0*,0.0,97.0,-4.0,105.0
O=C(CN1CCOCC1)Nc1ncc(Cc2cccc(Cl)c2)s1,109.0,1.9,152.0*,0.0,105.0,3.0,106.0
SMILES,MEKK2 WT-MEK5,Arr AP2 block,MEKK3 PB1 HTS,MEKK2 mut-MEK5,MEKK2wt confirm,MEKK2mut confirm,MEKK3-MEK5 inh
CC(C)(C)NC(=O)COC(=O)CNC(=O)c1cc(Cl)cc([N+](=O)[O-])c1,106.0,2.6,131.0*,0.0,92.0,-8.0,89.0
CCOCCCNC(=O)CN1CCN(c2ccc(F)cc2)CC1,91.0,3.1,89.0,-3.0,·,·,·
COc1cccc2c1C(=O)c1c(O)c3c(c(O)c1C2=O)C[C@@](O)(C(C)=O)C[C@@H]3O[C@H]1C[C@H](N)[C@H](O)[C@H](C)O1,84.0,26.0,99.0,0.0,·,·,·
O=C(Nc1ccccc1)C(c1ccccc1)C1CCCC1 (stereo not given),104.0,8.1,148.0*,0.0,107.0,10.0,105.0
CN1CCN(CCCNC(=O)c2cc3c(-c4ccc(Cl)cc4)nn(C)c3s2)CC1,180.0*,8.2,108.0,17.0,150.0,25.0,103.0
Cc1ccc(S(=O)(=O)N(CCCO)CC(O)CON=C2c3ccccc3-c3ccccc32)cc1 (stereo not given),109.0,10.3,136.0*,0.0,96.0,-4.0,98.0
CC(C)CCN1CCN(Cc2nc(-c3ccc(F)cc3)cs2)CC1CCO (stereo not given),92.0,-5.7,89.0,-8.0,·,·,·
O=C(O)CSc1nnc(-c2ccccc2Br)n1-c1cccc(C(F)(F)F)c1,99.0,4.0,101.0,3.0,·,·,·
Clc1ccc(CO/N=C2\CCCc3nonc32)cc1,109.0,9.1,145.0*,1.0,101.0,-6.0,105.0
CSc1ccccc1NC(=O)CN(C)CC(=O)Nc1cc(C)ccc1C,96.0,9.7,68.0*[inhibitor],-2.0,99.0,-13.0,99.0
COC(=O)c1ccc(CSc2nnc(-c3ccc4c(c3)OCO4)n2-c2ccccc2)o1,109.0,-11.6,131.0*,4.0,104.0,3.0,105.0
Cc1ccc(S(=O)(=O)N2CCN(C(=O)C3CCN(c4ncnc5sc(C)c(C)c45)CC3)CC2)c(C)c1,·,-5.8,·,·,·,·,·
COc1cc(NC(=O)COC(=O)CNS(=O)(=O)c2ccc(F)c(F)c2F)cc(OC)c1,101.0,6.6,101.0,-2.0,·,·,·
COc1ccc(C2N(c3ccccc3)C(=S)N3CCCN23)cc1 (stereo not given),106.0,14.6,139.0*,1.0,96.0,0.0,101.0
O=C(O)c1ccccc1CC(CCc1ccccc1)C(=O)O (stereo not given),·,-15.1,·,·,·,·,·
COc1cccc(CC(=O)OCC(=O)Nc2c(C)nn(-c3ccccc3)c2C)c1,·,-0.1,·,·,·,·,·
O=C(N/N=C/c1cccc(F)c1)c1ccc(Cl)cc1,101.0,9.9,104.0,-2.0,·,·,·
CCN(CC)S(=O)(=O)c1ccc2c(c1)c(=O)c(C(=O)NCCc1ccccc1)cn2C,99.0,0.8,95.0,-1.0,·,·,·
Cc1cc(N/N=C/c2cccc(Cl)c2)nc(NCc2ccccc2)n1,149.0*,2.2,99.0,35.0,174.0,52.0,110.0
COC(=O)c1sc(-c2ccc(Cl)cc2)cc1NC(=O)c1ccccc1C(=O)O,67.0,33.8,66.0*[inhibitor],-14.0,104.0,3.0,105.0

# Bioassay records deposited in PubChem by NMMLSC.
